The test system of this data set is MS2 coat protein. Description: apparent Kd, MS2 coat protein; higher = weaker binding; RNA-MaP array. In outline: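 Binding of fluorescently labeled MS2 coat protein, at 1.5 nM to 3 μM and room temperature, was measured with or without input ligand on designed RNAs transcribed on an Illumina sequencing chip from sequenced DNA templates. Apparent Kd was defined as the median of per-cluster binding-curve fits. No design measured on fewer than 10 clusters was kept.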

The mark [1] stands for this setting: designed as: OFF switch for flavin mononucleotide, no ligand.
The mark [2] stands for this setting: ligand present: flavin mononucleotide, designed as: OFF switch for flavin mononucleotide.
Where [3] appears, read: designed as: ON switch for flavin mononucleotide, no ligand.
[4] abbreviates: ligand present: flavin mononucleotide, designed as: ON switch for flavin mononucleotide.
Where [5] appears, read: designed as: ON switch for tryptophan, no ligand.
Where [6] appears, read: ligand present: tryptophan, designed as: ON switch for tryptophan.
The mark [7] stands for this setting: designed as: ON switch for theophylline, no ligand.
The mark [8] stands for this setting: ligand present: theophylline, designed as: ON switch for theophylline.
Where [9] appears, read: designed as: OFF switch for theophylline, no ligand.
Where [10] appears, read: ligand present: theophylline, designed as: OFF switch for theophylline.
[11] abbreviates: designed as: OFF switch for tryptophan, no ligand.
Setting [12] is: ligand present: tryptophan, designed as: OFF switch for tryptophan.

What is called apparent Kd is the concentration giving half-maximal binding under the conditions of the assay. “ACAUGAGGAUCACCCAUGUGGUCGGCUAUCUACCCAAUGGGCGAGGAUAUCGAGGCAAGAUAAUUCGAGAAGGCGCGUAAGAUA”: the “apparent Kd” value reads like this: under setting [1], 101 nM; under setting [2], 47.4 nM.
Regarding “UGGACUGUGACAUGAGGAUCACCCAUGUAAAUAAUUCCGCAUAGAAGGGUCCAACGUAAAUGAAGACAGGAUAUAUGGGAGCGU”, the “apparent Kd” value runs as follows: under setting [3], 45.4 nM; under setting [4], 24 nM.
As to “UGAAAUUACGGAGGAUAUCUAUUUACAUGAGGAUCACCCAUGUCCCAGCUACUGCUAUUAUCCGCAGAGAAGGCCGGUGAGUCC”, the “apparent Kd” value is 171 nM under setting [3] and 105 nM under setting [4].
Take “AUUAUGUAAGGAUAUCGAGAAAUAAAGAAUCUAGUCAGCCACGAGAAGGAACAUGAGGAUCACCCAUGUGGAUA”: the “apparent Kd” value reads like this: under setting [1], 13.8 nM; under setting [2], 12.2 nM.
Turning to “GAUCAACAUGAGGAUCACCCAUGUUAGGAUAUCACACCGGAAAGUGAAAUGCUUUUCUUGAGAAGGAACAAGGC”, the “apparent Kd” value is, setting by setting: under setting [1], 7.91 nM; under setting [2], 7.28 nM.
Consider “AAAAUCUGGUGAGGAUAUUGUUGAUGAUACAAACAAGAAGGCACGUUGACAUAGCGGGACAACAUGAGGAUCACCCAUGUCACU”, for which the “apparent Kd” value amounted to 46.6 nM under setting [1] and 42.1 nM under setting [2].
Turning to “AGCGAUGACUGAGGAUAUGCUGUUAGGACAUUGCAACAUGAGGAUCACCCAUGUGAAGGCCGUCAGCAGAAGGCAGUACGUGGA”, the “apparent Kd” value reads like this: under setting [3], 6.08 nM; under setting [4], 4.75 nM.
Taken in the same sequence, the figures for “ACUCAACAUGAGGAUCACCCAUGUACUCCAAACAAAGGAUAUUGUGAGUUAAUAUGCAUGCAAGAAGGUUGGUUCA” were 42.8 nM and 36.3 nM.
In the case of “UCACAACUAGGAUAUUUAGUGCUAUACAUGAGGAUCACCCAUGUCGUGUGCACUAGUACGAAAGAAGGAGUUAUCG”, the “apparent Kd” value worked out at 5.09 nM under setting [1] and 5.21 nM under setting [2].
Taken in the same sequence, the figures for “ACGAGCCUAGGAUAUACAUGAGGAUCACCCAUGUGACUGAACACUCCGGUAUGUGCGGGUAGAAGGAGGUUCCA” were 16.3 nM and 16.8 nM.
As for “AACAGAAGGCAAGGAUAUAAGGGACCCCCAACAUGAGGAUCACCCAUGUUCUAUGAGGCCGAAUUUUAGAAGGUGCGGGACUAG”, the “apparent Kd” value under setting [3] is 43.9 nM and the “apparent Kd” value under setting [4] came to 32.2 nM.
For “CAAGCGCAUAAGUACGCAACUACAUGAGGAUCACCCAUGUGAAGAAGGGCACAUCUAUCCCACGUGCAGGAUAUUCUCCAAUUU”, in that order: 44.8 nM and 51 nM.
Consider “UAAAACAUGAGGAUCACCCAUGUAUUGAGUCGAGGACCGGUACGGCCGCCACUCGGCAAUAAUAACGACGCAUAGCAUGUAGGAA”, for which the “apparent Kd” value was 12.7 nM under setting [5] and 14.5 nM under setting [6].
As for “UAUUUUGCGAAGAAGGAAGCCUCACUGGAAUGCUUAGGAUAUUCUCGCGUGGAGCACAUGCACAUGAGGAUCACCCAUGUACCG”, the “apparent Kd” value is 28.7 nM under setting [3] and 20.1 nM under setting [4].
For the sequence “GAACGUAGAGGAUAUACGACAAUGCACUGAUCGACGAGUACACAUGAGGAUCACCCAUGUAGAAGGCUAGGAAU”, the “apparent Kd” value by setting is: under setting [1], 7.28 nM; under setting [2], 6.45 nM.
Regarding “AGAAAUGUAUUAGGAUAUUGGCGCGUAUUACGACAAGAAGGAAUACAUGAGGAUCACCCAUGUAACCCGCUCCGCGGUCCAUGG”, the “apparent Kd” value is, setting by setting: under setting [1], 101 nM; under setting [2], 64.3 nM.
Taken in the same sequence, the figures for “CGGUUACUAGGAUAUACAUGAGGAUCACCCAUGUGACCUCCCGUCACGCGUGUACUGGGUAGAAGGAGUCAGGU” were 24.8 nM and 34.8 nM.
As to “ACGAGACGUCUGGAUACCAGCCCAGCGAUAAACAUGAGGAUCACCCAUGUCAAACCACCCGGCCCUUGGCAGCCACGUACCUCAC”, the “apparent Kd” value under setting [7] is 14.5 nM and the “apparent Kd” value under setting [8] came to 10 nM.
With “GGACGUGGGCAGGAUAUGCGAAUUGAUUGAGCGGCAGAAGGGCCUACAUGAGGAUCACCCAUGUAGAUGCUUAC”, the “apparent Kd” value under setting [1] turned out to be 5.4 nM and the “apparent Kd” value under setting [2] worked out at 11.7 nM.
For “CUCGAGUCAGGAUAUAUUAACAGAACUUCCUAAAUGGACGAAUAGAAGGGACAUGAGGAUCACCCAUGUUUGGC”, in that order: 11.8 nM and 11 nM.
As for “CUACUCAUAGGAUAUGAAGCCCGAGACAUGAGGAUCACCCAUGUAUGAUCUACUGUGCGCUCAGAAGGAUGCAGUA”, the “apparent Kd” value is, setting by setting: under setting [1], 23.9 nM; under setting [2], 13.4 nM.
Taken in the same sequence, the figures for “CGCAAUUCCUGAGGAUAUUGGCAGCGACAUGAGGAUCACCCAUGUGACCAUUUGGUGUUUUGUGUCAAGAAGGCAGCCCAUGAG” were 44.9 nM and 33.8 nM.
“AAAUAAUCUAGUCCACAAUGUGACUCAGAUACCAGUGCAAAGCUACACCCUUGGCAGCUGGUUACAUGAGGAUCACCCAUGUCGU”: the “apparent Kd” value under setting [9] stood at 47.6 nM and the “apparent Kd” value under setting [10] was 116 nM.
Turning to “CCUCAAAUGACAUGAGGAUCACCCAUGUAGCGCACAACCGCUAGAAGGACGACAAAGUCUUAUGCGUAGGAUAUAGCGAGCGCG”, the “apparent Kd” value amounted to 132 nM under setting [3] and 133 nM under setting [4].
As for “GAUGACUUAGGAUAUCAAAUUCUCGACAUGAGGAUCACCCAUGUGUAUCCGCCAGGUUAGUGAGAAGGAAGUUGGA”, the “apparent Kd” value under setting [1] amounted to 91.3 nM and the “apparent Kd” value under setting [2] was 77.8 nM.
For “GAGUGGUAAGGAUAUAAUACGAAUACGGUGAAACCCGGCGUUUAGAAGGUACAUGAGGAUCACCCAUGUGAUUA”, in that order: 13.2 nM and 13.8 nM.
Taken in the same sequence, the figures for “AAAUGGGAGGUACGCACCACUACAUGAGGAUCACCCAUGUAUAGAAGGCAGGUCUGGACUCGUCCUGAGGAUAUAUGAUUUGAC” were 17.9 nM and 16.5 nM.
For “AGGAAUAAGACAGGAUAUCGUAAAAUAUAAAACCGAGAAGGGUCACAUGAGGAUCACCCAUGUGUUCCAACGGUGAUCCCUAGA”, in that order: 64.9 nM and 68.2 nM.
As to “CGUCUAGUUGAGAAGGAUUCGGCGUCGGUCAUGUUAAUCUGGAAACAUGAGGAUCACCCAUGUCAAUAGGAUAUCAGGGCACUA”, the “apparent Kd” value was determined as 11.2 nM under setting [1] and 12.8 nM under setting [2].
As for “UAUGUCGCCGAAGAUACCAGCCUGGCAAGCAACAUGAGGAUCACCCAUGUAAUUACUUAUGGCCCUUGGCAGCUUCAAAUAGAGC”, the “apparent Kd” value under setting [7] was determined as 11.4 nM and the “apparent Kd” value under setting [8] amounted to 11.8 nM.
Turning to “UGCAAUGGGUGAGGAUAUACCCACACACAUGAGGAUCACCCAUGUUUCACAAAGGUGAUGACGCGGUAGAAGGCACAAUCCACU”, the “apparent Kd” value by setting is: under setting [3], 268 nM; under setting [4], 98.1 nM.
Turning to “AACGAUUAAUCGGCCGCCACUCACAUGAGGAUCACCCAUGUUGUUCUUCCAGGUGGUUCUGUUCCGAGGACCGGGAUUCCGUCCU”, the “apparent Kd” value by setting is: under setting [11], 55.1 nM; under setting [12], 57.5 nM.
Regarding “AUCAAUCUAGGAUAUACAUGAGGAUCACCCAUGUCUUCAACCAAGGGCUCCACGACCUGUAGAAGGAGACAAAA”, the “apparent Kd” value reads like this: under setting [1], 27 nM; under setting [2], 22 nM.
For “GAGAGGAGGGAGAAGGAGAUAGUCUUCGGCAAUCUAGGAUAUCCACGUAGGGAAUCUCACAUGAGGAUCACCCAUGUUCAGCCG”, in that order: 34.8 nM and 31.7 nM.
For “CGUCAGUAAGGAUAUACCCGCACUUAACACGAGCGUCGUCGGUAGAAGGUACAUGAGGAUCACCCAUGUAGAAA”, in that order: 7.84 nM and 8.95 nM.
Consider “AAGUCAGGAGGCGAUACCAGUUACGACAUGGCCAGUUACAUGAGGAUCACCCAUGUGCGGAACCCUUGGCAGCGCUUACAUCGCU”, for which the “apparent Kd” value was 23.1 nM under setting [9] and 165 nM under setting [10].
As to “CUAGAAGACACGGAGGAUAUGUUGUGUAUUACAUGAGGAUCACCCAUGUUCGGAAGUACCGAUUGACAGAAGGCCGUGCAAUCGCU”, the “apparent Kd” value was found to be 6.66 nM under setting [3] and 5.73 nM under setting [4].
As for “UUGCAUUCUAAUCCUCUUACGACAUGAGGAUCACCCAUGUGUCAGGAUAUUCGAGAAGGAGCGACGAAGAAGGGACUAAUACAC”, the “apparent Kd” value reads like this: under setting [1], 40.7 nM; under setting [2], 32.8 nM.
As for “AAAUAAGAGGAGAAGGGCAAAAUGUCGAACCGAGCAGGAUAUCCACAGAACAUGAGGAUCACCCAUGUGGUCAAACAGUACAAA”, the “apparent Kd” value reads like this: under setting [3], 54.4 nM; under setting [4], 39 nM.
For “GUGAUACUUGGAGGAUAUGCUUUCACCUGGUACUCUAUUACAGUGACAUGAGGAUCACCCAUGUAGCAGAAGGCCAGUCAUCGA”, in that order: 18.8 nM and 9.73 nM.
Take “GCACGGAAAGGAUAUACAUGAGGAUCACCCAUGUUUCUUCUCAGGGCAAUUACCACAUGUAGAAGGUUCUCCAG”: the “apparent Kd” value came to 29.4 nM under setting [1] and 39.8 nM under setting [2].
As to “CAGAACAUGAGGAUCACCCAUGUAAACGACCGAGGACCGGUACGGCCGCCACUCGAUAUGUCUUGAGGGAGAUAUGGAUUCACAU”, the “apparent Kd” value by setting is: under setting [5], 39.9 nM; under setting [6], 38.3 nM.
As to “GGGAGAGAGGUCAGGAUAUUGCGGCGAAAUGCAGUCAAGAAGGGACAUGAGGAUCACCCAUGUACAUCAAGAGC”, the “apparent Kd” value is 6.38 nM under setting [1] and 10.4 nM under setting [2].
For “GAUUGACAUGAGGAUCACCCAUGUAGCGUAUGGUGACUUCUGAAGGAUAUUAAUGCAGUGGCGGUUAAGAAGGUCAGCUAAUCG”, in that order: 45.7 nM and 35 nM.
As to “ACUCUCGGCUAAGGAUAUCUCCGACUGACCAAUAGAGAAGGUAGUCGACGUGCGAUCAGACAUGAGGAUCACCCAUGUGAAAUC”, the “apparent Kd” value runs as follows: under setting [3], 7.07 nM; under setting [4], 7.14 nM.
Taken in the same sequence, the figures for “GCAGUCCUCCGAGGAUAUAUGACAAUUGACGUGAGAUGUUAGCACAUGAGGAUCACCCAUGUUUUAUAGAAGGCGGGAUAGGUU” were 20.5 nM and 18.3 nM.
As to “AUAACAGUGUCGGCCGCCACUAGAACACAUGAGGAUCACCCAUGUGGUGGUACCUCCUAAGACGAUAGGACCGGGACCCAUCUAC”, the “apparent Kd” value reads like this: under setting [11], 134 nM; under setting [12], 95.2 nM.
